# DENV2 CPE = inhibitors of DENV2 cytopathic effect, primary screen, cell-based, plate reader, single concentration; 350,000 tested, 1.7% active; CPE inhibition, % at 9.99 µM; DENV2-infected cells, cytopathic effect rescue; in the data active = CPE inhibition above about 20%, passing the limit was not always enough; inconclusive = no clear call, values can overlap the other calls; tested in BHK-21 cells;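 also: 0% = median of neutral control wells and 100% = median of positive control wells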
# E-selectin induc = E-selectin induction in HUVECs, primary screen, imaging, HUVEC, immunofluorescence imaging, single point | 260,000 tested, 0.37% active | P16581 | normalized: neutral wells 0, TNF-alpha wells 100 | activation, % at 7.58 µM | AID 686992, 2013;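 active = mean E-selectin-positive cell signal at least 10% of the positive control, reached in at least 60% of replicates, without over 20% cell loss; inconclusive = no rule given, readout overlaps actives, possibly toxicity-flagged; inactive = the rest, including those meeting only one limit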
# Target sequence (P16581 whole entry, looked up): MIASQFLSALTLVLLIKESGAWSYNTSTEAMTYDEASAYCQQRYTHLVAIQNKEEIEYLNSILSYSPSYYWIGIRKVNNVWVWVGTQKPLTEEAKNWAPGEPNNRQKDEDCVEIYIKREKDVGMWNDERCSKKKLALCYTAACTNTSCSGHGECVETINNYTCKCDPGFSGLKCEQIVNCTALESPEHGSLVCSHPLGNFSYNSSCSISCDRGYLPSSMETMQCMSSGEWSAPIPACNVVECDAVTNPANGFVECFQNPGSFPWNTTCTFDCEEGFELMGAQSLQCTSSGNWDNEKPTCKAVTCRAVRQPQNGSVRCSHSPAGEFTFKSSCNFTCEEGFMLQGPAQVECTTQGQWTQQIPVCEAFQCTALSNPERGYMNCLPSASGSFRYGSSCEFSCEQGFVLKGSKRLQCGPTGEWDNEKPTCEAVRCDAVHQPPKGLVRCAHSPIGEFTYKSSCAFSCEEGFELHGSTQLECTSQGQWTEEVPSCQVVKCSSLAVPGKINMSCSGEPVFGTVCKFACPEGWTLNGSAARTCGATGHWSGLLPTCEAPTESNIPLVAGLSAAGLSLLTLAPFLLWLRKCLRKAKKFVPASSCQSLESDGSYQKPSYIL
#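 Assay system: HUVEC, human umbilical vein endothelial cells / Amount: 3,000 HUVEC/well / Controls: TNF-alpha positive control, DMSO neutral control / Compound dosing: single concentration / Medium: EGM-2 over gelatin coat / Evaluation: percent E-selectin-positive cells / Signal: immunofluorescence imaging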
# FGF22 binding-1 = binders of human FGF22 protein, primary screen, FGF22 synaptogenesis inhibitor project, biophysical, thermal shift, single point; Fibroblast growth factor 22 (Homo sapiens), Q9HCT0; recombinant FGF22 thermal shift, SYPRO orange fluorescence; percent of sucrose octasulfate shift, DMSO zero; activity (Tm shift, normalised), % at 9.99 µM; 340,000 tested, 1.5% active; AID 651658, 2012;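 active = mean Tm shift, scaled 0 neutral to 100 positive control, at about 1.3% or above, every replicate too, limit read from the data; inconclusive = no clear call, values can overlap the other calls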
# Target sequence (Q9HCT0 whole entry, looked up): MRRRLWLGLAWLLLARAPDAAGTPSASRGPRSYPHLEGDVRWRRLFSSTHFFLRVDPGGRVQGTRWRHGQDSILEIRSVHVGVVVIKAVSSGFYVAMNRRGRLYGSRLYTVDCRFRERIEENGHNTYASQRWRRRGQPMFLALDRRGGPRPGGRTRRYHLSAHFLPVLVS
# Statin myotox sup = suppressors of statin myotoxicity in C2C12 myotubes, primary screen, cell-based, single point, plate reader | rescue of ATP level, % at 7.49 µM | 330,000 tested, 0.78% active | C2C12 myotubes + simvastatin, ATP luminescence, 48 h; scaled: DMSO 0, geranylgeraniol control 100 | AID 602340, 2012;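 active = mean ATP rescue above about 67%, or every replicate alone reaching that limit, limit read from the data, passing the limit was not always enough; inconclusive = no clear call, values can overlap the other calls; inactive = mean under the limit and some replicate under it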;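 also: myotubes were challenged with 10 µM simvastatin during compound exposure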
# PglD inh = C. jejuni PglD acetyltransferase inhibitors, primary screen, biochemical, DTNB colorimetric, single point. UDP-N-acetylbacillosamine N-acetyltransferase PglD (Campylobacter jejuni). purified PglD enzyme, DTNB colorimetric CoA detection. inhibition, % at 12.5 µM. 360,000 tested, 0.098% active. AID 602405, 2012; in the data active = inhibition above about 16%, passing the limit was not always enough; inconclusive = no clear call, values can overlap the other calls
# XiGFP reactiv = activators of inactive X chromosome reactivation, primary screen, imaging, XiGFP fibroblasts, GFP high-content imaging, set 2. XiGFP mouse fibroblasts, % GFP-positive cells imaging, 3 d; cells co-treated with 5-aza-dC sensitizer; scaled so ellipticine positive control = 100%. activation, % at 7.58 µM. 360,000 tested, 0.055% active. AID 743238, 2013;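 active = mean normalized replicate activation at least 10% and every replicate at or above 10%; inconclusive = only one of the two criteria met; inactive = mean below 10% and not all replicates reach 10%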;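 also: 0% = median of on-plate neutral control wells and 100% = ellipticine 6 µM median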
#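 Material: SV40-immortalized XiGFP fibroblast cells, line 68-5-11 | Buffer or medium: DMEM containing 5-aza-dC | Dosing: One concentration, pinned | Times: 3 d treatment, 15 min room-temperature fixation | Controls: Ellipticine 6 µM positive control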
# FGF22 binding-2 = binders of human FGF22 protein, dose response, FGF22 synaptogenesis inhibitor project, biophysical, thermal shift, cherry-pick retest; shares compounds with FGF22 binding-1; recombinant FGF22 thermal shift, SYPRO orange fluorescence; thermal shift activity, °C (ΔTm) at 38 µM; 1,000 tested, 2% active;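 active = fitted rise in melting shift crosses a set limit at or below the top valid dose tested; inconclusive = flat fit at mid-level activity, or a poor quality fit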
# FGF22 TSA DP = binders of human FGF22 protein, dose response, FGF22 synaptogenesis inhibitor project, biophysical, thermal shift, dry powder | Tm shift (activity), % at 38 µM | AID 743017, 2013 | Thermal shift assay, SYPRO orange, melting temperature shift | 50 tested, under 10 active | shares compounds with FGF22 binding-1;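 active = compounds whose fitted dose curve of melting temperature shift rises past a set threshold within the tested doses; inconclusive = flat curve at moderate activity, or poor curve fit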
# SYPRO no-protein = compound-only thermal shift signal without protein, dose response, artefact control for FGF22 binder project, biochemical, cherry-picked samples, RT-PCR instrument | shares compounds with FGF22 binding-1 | compound-only SYPRO orange thermal shift counter-screen, no protein | AC50, µM (titrated, usually from 38 µM) | 1,000 tested, 2% active | AID 743019, 2013;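 active = rising signal whose fitted curve reaches the 0.54 level within the top valid dose, showing a melting point, actives reach about 13 µM in these data; inactive = the rest, including activity in the opposite direction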; also: value is where the raw curve crosses a fixed level and not half-maximal
# Active calls of the source: *; i = inactive; ? = inconclusive; nt = no result given; [ ] = another dose, or the depositor's remark. Compounds with a hit are over-represented: about 3.3% of the library has one in this group of screens.
SMILES,DENV2 CPE,E-selectin induc,FGF22 binding-1,Statin myotox sup,PglD inh,XiGFP reactiv,FGF22 binding-2,SYPRO no-protein,others
O=C(C[C@@H]1CC[C@H](NC(=O)c2ccccc2)[C@H](CO)O1)Nc1ccc(-c2ccccc2)cc1,-5.9,-0.7,-0.4,-6.5,-0.1,-0.1,nt,nt,
O=C(Nc1ccc(S(=O)(=O)N2CCCC2)cc1)c1cccs1,2.2,2.0,2.1*,nt,nt,0.0,-0.654,i,FGF22 TSA DP=-0.2
CCOC(=O)[C@]12CCCC=C1N(CCC1=CCCCC1)C(=O)[C@H](CC(=O)NCc1cccc(C(F)(F)F)c1)C2,14.5,0.1,0.1,nt,nt,-0.1,nt,nt,
C[C@@H]1CN([C@H](C)CO)C(=O)c2cc(NC(=O)Cc3cn(C)c4ccccc34)ccc2O[C@@H]1CN(C)S(=O)(=O)c1ccccc1,-1.9,nt,25.0*,14.1,4.5,0.0,0.161,i,
O=C(C1CC1)N1CC2(C1)[C@H](c1ccccc1)[C@@H](CO)N2Cc1ccc(Cl)cc1,3.7,0.1,2.9*,nt,nt,0.2,0.161[42 µM],i,
CN(C)CCN1C(=O)C2C3C=CC(C3)C2C1=O (configuration not stated),2.5,-0.9,14.8*,nt,nt,0.0,-0.047,i,
CCc1nn(CC(=O)NCCCN2CCOCC2)c(=O)c2cc3sccc3n12,1.5,nt,0.3,-5.0,7.4,0.0,nt,nt,
COc1ccc(NS(=O)(=O)c2cccc(C(=O)NNC(=O)c3ccccc3O)c2)cc1,-1.9,nt,2.0*,2.8,nt,0.4,0.093,i,
CN1c2ccc(-c3ccccc3)cc2[C@H]2[C@H](CCN2C(=O)Cc2ccccn2)[C@@H]1CO,8.5,1.5,-0.2,39.4,3.3,0.0,nt,nt,
C[C@@H]1CCCCO[C@H](CN(C)C(=O)Nc2ccc3c(c2)OCO3)[C@H](C)CN([C@@H](C)CO)C(=O)c2cc(NC(=O)C3CCCCC3)ccc2O1,?,0.2,-0.3,nt,-1.1,0.1,nt,nt,
CCOC(=O)c1c(O)c2c([nH]c1=O)CCCC2,nt,nt,nt,-6.8,1.0,nt,nt,nt,
N#C[C@@H]1[C@H](c2ccc(C3=CCCC3)cc2)[C@H](CO)N1C(=O)C1CCOCC1,-6.3,-0.4,-0.4,-1.8,-4.2,0.3,nt,nt,
COc1ccc(NC(=O)N(C)C[C@H]2Oc3ccc(NS(=O)(=O)c4ccc(Cl)cc4)cc3C(=O)N([C@H](C)CO)C[C@H]2C)cc1,14.2,0.0,1.4*,nt,1.3,0.1,-0.034[42 µM],i,
Cc1ccc(-c2ccc([C@H]3[C@@H](CO)N4C(=O)CN(C(=O)c5ccc(F)cc5)C[C@@H]34)cc2)cc1,15.9,-0.2,1.8*,nt,nt,0.3,0.118,i,
C[C@H]1CN([C@@H](C)CO)C(=O)c2cccc(NC(=O)Nc3ccc4c(c3)OCO4)c2O[C@H]1CN(C)S(=O)(=O)c1cn(C)cn1,3.2,0.0,1.6*,-17.5,0.0,0.2,-0.079,i,
CCOc1ccc(-c2nc(S(=O)(=O)c3ccccc3)c(N3CCOCC3)o2)cc1,-0.8,2.2,-0.1,nt,nt,0.3,nt,nt,
Clc1ccc(CSc2nnc(-c3ccncc3)s2)cc1,-2.2,0.0,0.0,7.7,3.7,-0.1,nt,nt,
C[C@H](CO)N1C[C@H](C)[C@H](CN(C)C)Oc2ccc(NC(=O)NC3CCCCC3)cc2CC1=O,4.1,0.0,2.0*,6.0,-0.9,0.0,0.097[42 µM],i,
Oc1ccc(-c2cnc3ccccc3n2)cc1,3.7,0.0,25.3*,nt,nt,0.8,0.009,i,
O=C(C[C@@H]1CC[C@H]2[C@@H](COC[C@@H](O)CN2S(=O)(=O)c2cccc(F)c2)O1)Nc1ccccc1,-2.0,0.2,2.3*,-2.2,2.3,-0.1,-1.06,i,
C[C@@H]1CCCCO[C@H](CN(C)C)[C@H](C)CN([C@H](C)CO)C(=O)c2cc(NC(=O)Nc3ccc(C(F)(F)F)cc3)ccc2O1,15.1,0.0,nt,6.1,-4.4,0.0,nt,nt,
C/C=C/c1ccc([C@H]2[C@@H](CO)N(C(=O)c3ccccc3)C23CN(C(C)=O)C3)cc1,-5.5,0.0,-0.1,nt,nt,0.0,nt,nt,
CCC(=O)N1C[C@H]2[C@@H](c3ccccc31)[C@H](CO)N2Cc1ccccc1Cl,9.9,-0.3,-0.6,19.1,1.6,0.0,nt,nt,
Nc1nnc(CC(=O)N/N=C/c2cc([N+](=O)[O-])cc(Br)c2O)s1,-2.8,nt,1.8*,4.5,nt,0.2,nt,i,
C[C@H]1CN([C@@H](C)CO)C(=O)c2cc(NC(=O)CCN3CCOCC3)ccc2O[C@H]1CN(C)C(=O)NC1CCCCC1,2.9,-0.1,3.5*,-1.2,1.5,0.1,0.152[42 µM],i,
SMILES,DENV2 CPE,E-selectin induc,FGF22 binding-1,Statin myotox sup,PglD inh,XiGFP reactiv,FGF22 binding-2,SYPRO no-protein,others
O=C(O)c1[nH]c2ccc(Br)cc2c1CCN1C(=O)c2cccc([N+](=O)[O-])c2C1=O,-1.4,-0.1,3.0*,7.2,nt,0.0,nt,i,
COC(=O)[C@]12CCCCC=C1N(Cc1ccccc1)C(=O)[C@H](CC(=O)NCc1cccc(C(F)(F)F)c1)C2,7.2,0.3,-0.3,nt,nt,0.1,nt,nt,
O=C(C1CC1)N1[C@H](CO)[C@H]2c3ccccc3N(S(=O)(=O)c3ccccc3)C[C@H]21,0.7,0.2,2.0*,-1.0,-8.0,0.0,0.009,i,
CCc1nnc(NC(=O)CN2CCN(Cc3ccc(C)cc3)CC2)s1,3.4,nt,1.7*,-11.2,-0.6,0.0,0.157,i,
O=C(Nc1ccc(S(=O)(=O)N2CCCC2)cc1)c1ccccc1,0.4,nt,1.6*,-18.7,-1.8,-0.1,-0.152,i,FGF22 TSA DP=0.0
O=C(Nc1ccc(F)cc1)N1CC(=O)N2[C@H](C1)[C@H](c1ccc(C#Cc3ccccc3)cc1)[C@@H]2CO,nt,-0.1,nt,nt,nt,0.2,nt,nt,
CN(C)C1=C(Cl)C(=O)N(c2ccc(Cl)c(Cl)c2)C1=O,13.3,0.2,-0.1,19.5,6.0,0.8,nt,nt,
C=C1[C@@H](O)[C@H](Cc2ccccc2)N(Cc2ccccc2Br)S1(=O)=O,3.1,4.4,1.4*,5.3,4.5,0.0,0.119,i,

# Screens (PubChem BioAssay)
